Measurements reported in ChEMBL document CHEMBL3098049, “Concise synthesis and biological evaluation of 2-Aroyl-5-amino benzo[b]thiophene derivatives as a novel class of potent antimitotic agents” (J Med Chem, 2013).

Tested on: Jurkat
Test: Cell cycle arrest in human Jurkat cells assessed as accumulation at G2/M phase after 24 hrs by propidium iodide staining-based flow cytometric analysis
Assay type: functional
Summary of the method: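 Jurkat cells treated for 24 h, fixed, PI-labelled and analysed by flow cytometry for cell-cycle phase distribution. Mean of three independent experiments.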

## COc1cc(C(=O)c2cc3cc(N)cc(OC)c3s2)cc(OC)c1OC
  Activity: Dose-dependent effect
